Shown are actives, neighbours in structure and some others; about 4% of the full set was active somewhere.
TAAR1 antagonist = antagonists of human TAAR1; Q96RJ0; CHO RD-HGA16 TAAR1, Fluo-8 calcium fluorescence, antagonist; inhibition, % at 3 µM; 360,000 tested, 1.5% active; AID 624466;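 active means inhibition above a per-plate cutoff, the mean inhibition of test compounds on that plate plus 3 SD, cut at about 49% in these data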;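 further: 0% = DMSO plus EC80 beta-PEA response and 100% = DMSO alone without agonist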
Target sequence (Q96RJ0 whole entry, looked up): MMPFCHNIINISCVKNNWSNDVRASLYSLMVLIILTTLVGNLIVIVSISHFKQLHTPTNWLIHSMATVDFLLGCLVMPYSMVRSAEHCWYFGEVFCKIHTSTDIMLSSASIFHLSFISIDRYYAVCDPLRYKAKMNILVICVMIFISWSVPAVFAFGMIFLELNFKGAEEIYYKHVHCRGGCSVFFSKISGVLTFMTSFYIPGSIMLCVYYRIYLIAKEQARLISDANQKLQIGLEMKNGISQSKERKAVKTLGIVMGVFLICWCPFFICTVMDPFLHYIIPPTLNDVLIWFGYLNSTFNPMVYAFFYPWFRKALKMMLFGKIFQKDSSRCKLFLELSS
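Test system: hTAAR1-expressing CHO RD-HGA16 cells, Gα16-coupled; Probe or stimulus: EC80 β-phenethylamine stimulus; Compound dosing: single nominal final test compound concentration of 3 µM; Timing: 140 s kinetic read after compound, 140 s after agonist; Signal: Fluo-8 calcium-sensitive fluorescence; Measure: % inhibition of agonist calcium response; Controls: DMSO and EC80 PEA controls.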
OX1R antag-1 = OX1R (human) antagonism; inhibition, % at 6.6 µM; OX1R-expressing cells, FRET antagonist read-out; AID 485270; 330,000 tested, 1.8% active; O43613; in the data active means inhibition mostly above about 38%, no sharp cut-off; inactive means mostly below about 40%;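 further: 0% = agonist challenge alone and 100% = reference antagonist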
CHO parental Ca = signal in parental CHO cells, OX1R antagonist counter-screen | 330,000 tested, 0.63% active | parental CHO-K1, ATP-induced calcium, Fluo-8 fluorescence | inhibition, % at 5.6 µM;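 active means inhibition above that plate's mean sample inhibition plus 3 SD, cut at about 26% in these data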;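 further: 0% = ATP-challenged DMSO wells and 100% = DMSO wells without ATP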
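Test system: untransfected parental CHO cell line. Compound: one dose, 5.6 µM nominal. Detection: intracellular calcium via Fluo-8 no-wash fluorescent dye. Measure: % inhibition. Benchmarks: ATP-challenged DMSO wells low, unchallenged DMSO wells high.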
TAAR1 agonist = human TAAR1 agonism | Q96RJ0 | CHO RD-HGA16 TAAR1, Fluo-8 calcium fluorescence; vehicle wells 0%, saturating PEA agonist 100% | activation, % at 3 µM | 360,000 tested, 0.99% active | AID 624467;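 active means activation above the mean activation of all test compounds in the run plus 3 SD, cut at about 38% in these data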
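System: CHO RD-HGA16 cells carrying human TAAR1 plus Gα16; Incubation: 17-24 h seeding, 75 min 37 °C dye, 30 min RT; Measured by: Fluo-8 fluorescence, 5 s baseline then 140 s kinetic read; Control set: DMSO and PEA EC100; Replication: single well for each compound.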
OX1R antag-2 = antagonists of human orexin 1 receptor; CHO/OX1R cells, Fluo-8 calcium fluorescence, orexin A; inhibition, % at 5 µM; 330,000 tested, 0.43% active;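 active means inhibition above its plate's threshold, mean inhibition of all tested compounds on the plate plus 3 SD, cut at about 37% in these data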;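 further: 0% = orexin A challenge wells and 100% = SB-334867-A antagonist wells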
NTR1 agonist = agonists of human neurotensin receptor NTR1. P30989. NTR1-U2OS beta-arrestin-GFP spot imaging, agonist mode. activation, % at 20 µM. 330,000 tested, 0.17% active. AID 493036;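 active means activation at or above 40% of the spot to cytoplasm intensity ratio, with at least 20 cells analyzed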;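 further: 0% = DMSO without peptide and 100% = 100 nM NTR1 peptide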
Target sequence (P30989 whole entry, looked up): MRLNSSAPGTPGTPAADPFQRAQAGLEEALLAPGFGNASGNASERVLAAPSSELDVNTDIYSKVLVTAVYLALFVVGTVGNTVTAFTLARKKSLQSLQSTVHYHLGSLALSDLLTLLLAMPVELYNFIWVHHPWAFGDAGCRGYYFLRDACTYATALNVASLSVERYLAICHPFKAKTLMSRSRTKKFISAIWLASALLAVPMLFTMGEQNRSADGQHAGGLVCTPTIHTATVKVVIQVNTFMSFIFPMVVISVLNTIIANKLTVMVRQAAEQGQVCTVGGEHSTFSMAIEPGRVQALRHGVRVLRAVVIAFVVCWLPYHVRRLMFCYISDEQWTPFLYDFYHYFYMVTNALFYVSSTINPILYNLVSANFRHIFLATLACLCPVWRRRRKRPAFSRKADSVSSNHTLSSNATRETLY
OX1R Ca confirm = OX1R (human) antagonism, confirmed; shares compounds with OX1R antag-2; CHO/OX1R cells, orexin A calcium Fluo-8 fluorescence; inhibition, % at 5 µM; 1,100 tested, 38% active; AID 492963; in the data active means inhibition above about 29%;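 further: 0% = agonist challenge alone and 100% = reference antagonist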
CHO Ca triplic = counter-screen for OX1R antagonists: effect in parental CHO cells; shares compounds with OX1R antag-2; parental CHO-K1, ATP-induced calcium, Fluo-8 fluorescence; inhibition, % at 5.6 µM; 1,100 tested, 9.3% active; AID 492965;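 active means inhibition above a per-plate limit, the mean inhibition of that plate's test compounds plus 3 SD, cut at about 25% in these data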;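 further: 0% = ATP challenge with DMSO and 100% = DMSO without ATP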
* hit, by the source's call; . = not tested or not shown.

SMILES | TAAR1 antagonist | OX1R antag-1 | CHO parental Ca | TAAR1 agonist | OX1R antag-2 | NTR1 agonist | OX1R Ca confirm | CHO Ca triplic
NS(=O)(=O)c1ccc(CCNC(=O)COC(=O)CCc2c[nH]c3ccccc23)cc1 | -6.0 | 12.3 | -9.3 | 16.7 | 32.5 | -0.2 | 14.6 | -8.3
O=C(COC(=O)[C@H](Cc1c[nH]c2ccccc12)NC(=O)c1cccs1)NCc1ccccc1 | 23.2 | 16.4 | 16.6 | 6.5 | 33.0 | 1.9 | 22.7 | -0.3
O=C(N/N=C/c1ccccn1)c1ccc(Cl)cc1 | -21.1 | 21.6 | -0.2 | 6.2 | -4.0 | 1.6 | . | .
COc1cc(/C=N/NS(=O)(=O)c2ccc(C)c([N+](=O)[O-])c2)cc([N+](=O)[O-])c1O | -8.3 | 9.4 | -8.4 | 3.7 | 1.6 | -0.8 | . | .
Cc1ccc(S(=O)(=O)N(C)c2c(C)ccc(S(N)(=O)=O)c2C)cc1 | -2.2 | 9.4 | -16.0 | 11.9 | -13.7 | 1.9 | . | .
Cn1cnnc1SCC(=O)Nc1nc(-c2ccccc2)cs1 | 8.6 | 45.4 | -11.0 | 5.1 | 42.3* | 1.5 | 31.7* | 1.7
CC(C(=O)NCc1ccccc1)n1c(-c2ccc3c(c2)CCO3)nc2ccccc21 (stereo not drawn) | -13.6 | . | . | -0.3 | . | . | . | .
COCCCNC(=O)C[C@H]1C[C@@]2(C(=O)OC)C(=C[C@H](COCc3ccccc3)O[C@@H]2C)N(CCC2=CCCCC2)C1=O | -39.2 | . | . | -1.9 | . | . | . | .
CC(C)(C)c1ccccc1OCC(=O)Nc1ccccc1C(=O)NCc1cccnc1 | 58.1* | 28.5 | 15.7 | 14.4 | 42.5* | 12.8 | 8.2 | -14.7
Cc1cc(C(=O)NCC(=O)OCC(=O)N2CCCCCC2)ccc1[N+](=O)[O-] | -12.6 | 11.3 | -7.1 | 0.9 | -5.4 | 2.9 | . | .
CCOC(=O)CNC(=O)CN1CCC(c2nc3ccccc3[nH]2)CC1 | -24.4 | 6.9 | 13.1 | 14.3 | -9.8 | 0.0 | . | .
N#Cc1ccccc1Sc1ccccc1C(=O)Nc1ccc(Br)cc1 | 31.2 | 27.9 | 17.3 | 3.4 | -0.1 | -0.2 | . | .
O=C(c1ccc(S(=O)(=O)Nc2ccc(F)cc2)cc1)N1CCN(c2ccccn2)CC1 | 29.4 | 52.3 | 16.2 | 34.4 | 34.3 | 0.7 | 49.1* | 13.7
CN(C)c1cc(-c2ccc(Cl)cc2)oc(=O)c1Cl | 0.1 | 15.5 | -16.2 | -1.4 | -32.1 | 1.3 | . | .
OCC1(Cc2cccc(Cl)c2)CCCN(Cc2ccc3cc(F)ccc3n2)C1 (stereo not drawn) | -10.9 | 54.7 | -30.2 | 0.6 | 31.8 | 9.6 | 33.1* | -9.9
O=C(c1ccco1)N1CCN(c2ncccn2)CC1 | -9.2 | -5.9 | 12.1 | 0.8 | 22.6 | 0.3 | 4.8 | 3.7
CCOC(=O)C1=C(CS(=O)(=O)c2ccc(C)cc2)NC(=O)NC1c1ccc(O)c(OC)c1 (stereo not drawn) | -11.3 | 4.8 | -13.8 | 1.8 | -0.3 | 0.9 | . | .
COC(=O)C(Cc1ccccc1)NC(=O)CCc1c[nH]c2ccccc12 (stereo not drawn) | 18.5 | 10.3 | 4.5 | 1.6 | 39.0 | 1.0 | 37.4* | 8.4
C#CCSc1nnc(-c2ccc(OC)cc2)o1 | -16.1 | 1.4 | -7.8 | 9.5 | -5.7 | -0.2 | . | .
CCOC(=O)C1=C(C(=O)OCC)C2N(Cc3ccc(C(F)(F)F)cc3)c3ccccc3[C@@]23C[C@@H](C(=O)OC)N(S(=O)(=O)c2ccccc2C)C3=N1 (stereo partly drawn) | -33.6 | . | . | 1.4 | . | . | . | .
O=C(O)C1C2C=CC(C2)C1C(=O)NCCc1ccncc1 (stereo not drawn) | -2.5 | 5.6 | 1.0 | 35.6 | -4.6 | -0.1 | . | .
O=C(NCCCc1ccccc1)c1ccccc1 | -4.0 | 11.5 | -18.2 | 22.2 | -20.7 | -0.7 | . | .
O=C(CN(c1cccc([N+](=O)[O-])c1)S(=O)(=O)c1ccccc1)N(Cc1ccccc1)Cc1ccccc1 | 24.4 | 24.1 | -2.8 | 3.9 | 29.0 | 0.4 | -1.3 | -12.8
O=C1Cc2cc(S(=O)(=O)Nc3ccccc3Cl)cc3c2N1CCC3 | -20.6 | 8.1 | -8.2 | 3.1 | -20.0 | -0.4 | . | .
Cc1ccc(C(CC(=O)N2CCNCC2)c2ccccc2)c(O)c1C (stereo not drawn) | -1.8 | 2.3 | -4.2 | 3.9 | 34.4 | -1.1 | 41.0* | 31.3*
SMILES | TAAR1 antagonist | OX1R antag-1 | CHO parental Ca | TAAR1 agonist | OX1R antag-2 | NTR1 agonist | OX1R Ca confirm | CHO Ca triplic
C[C@@H]1CN([C@@H](C)CO)C(=O)CCCn2nncc2CO[C@H]1CN(C)CC1CCCCC1 | -17.9 | . | . | 2.9 | . | . | . | .
CC(C)(C)N(NC(=O)Nc1ccc(Cl)c(Cl)c1)C(=O)c1ccccc1 | 14.6 | 20.2 | 29.3 | 20.8 | 72.6* | 3.5 | 7.6 | 9.7
CC(=O)c1cccc(N/C=C\C(=O)c2ccc(C)cc2)c1 | -22.1 | 0.2 | -15.1 | 1.2 | -23.0 | . | . | .
Oc1ccc(Cl)cc1/C=N/c1nccs1 | 1.5 | 10.7 | 8.4 | 9.4 | -5.7 | -0.3 | . | .
CCOc1ccc(NC(=S)N2CCC(C(=O)c3ccc(F)cc3)CC2)cc1 | -23.0 | . | . | 3.0 | . | . | . | .
CCOC(=O)CNC(=O)CSc1nc(Cc2cccs2)nc2ccccc12 | 3.6 | 33.1 | -17.0 | 1.1 | -19.2 | 2.4 | . | .
COc1ccc(C(C)(C)C)cc1NC(=O)CCc1c(C)noc1C | 9.2 | 4.5 | -18.6 | -1.2 | -9.3 | 1.5 | . | .
C=CC(COCc1ccccc1)N([C@@H](Cc1ccccc1)C(=O)OC)S(=O)(=O)c1ccccc1Br (stereo partly drawn) | 4.3 | 11.3 | 29.1 | 17.6 | 80.1* | -2.2 | 10.6 | 19.7
CN(C(=O)CSc1n[nH]c(-c2cccs2)n1)C1CCS(=O)(=O)C1 (stereo not drawn) | -33.6 | 10.3 | -4.2 | 3.9 | 0.1 | -1.6 | . | .
COc1cccc(C(=O)N=c2sc3cc(S(C)(=O)=O)ccc3n2C)c1 | 12.2 | 56.5 | 5.8 | 8.4 | 30.3 | -0.5 | 20.3 | 6.3
C[C@@H]1CCCCO[C@@H](CN(C)C(=O)Nc2ccc3c(c2)OCO3)[C@@H](C)CN([C@H](C)CO)C(=O)c2cc(NC(=O)Nc3ccc(C(F)(F)F)cc3)ccc2O1 | 8.6 | . | . | 0.2 | . | . | . | .
CCS(=O)(=O)c1ncc(Cl)c(C(=O)Nc2ccc(C)cc2)n1 | 9.6 | 51.0 | 26.0 | 3.0 | 28.3 | 1.0 | 32.0* | 20.4
O=C(O)c1ccccc1-c1ccc(/C=C2\SC(=O)N(c3ccccc3)C2=O)o1 | 21.2 | 8.5 | -5.5 | 0.4 | -16.6 | 1.3 | . | .
O=C(N/N=C/c1ccccn1)c1cc(-c2ccc(Br)cc2)nc2ccccc12 | 5.9 | 24.0 | 20.2 | -0.3 | 50.0* | 6.8 | 39.8* | 23.0
Cc1ccc(S(=O)(=O)N2CCC(C(=O)NCCN3CCOCC3)CC2)cc1 | -14.9 | . | . | 1.7 | . | . | . | .
O=S(=O)(c1ccccc1)N1CCCc2nc(-c3ccc(Br)cc3)ccc21 | 29.4 | . | . | 0.2 | . | . | . | .
